We go through six molecules from publication PMC5989829 (Acta Pharmaceutica Sinica. B, 2017).

The test system of data set [1] is calf-thymus DNA (CT-DNA). To be noted: cited from earlier work.
Data set [2] has as its system necrotic muscle. Description: Self-blocking experiment in muscular necrosis model rats. In kind it is in vivo, rat. The conditions noted are these: 24 h.
The conditions of data set [3]: human, even pregnant women and newborn babies, cited from earlier work.
The subject of data set [4] is A549 cells. Description: Fluorescence microscopy of necrotic and viable A549 cells. It counts as cell-based, human. The conditions noted are these: 50 μmol/L, 30 min, co-staining with Hoechst 33342 and PI.
Data set [5] relates to A549 necrotic cells. Description: Nuclear extraction from necrotic A549 cells incubated with tracer. In kind it is cell-based, human. To be noted: 50 μmol/L.
Data set [6] concerns necrotic liver and necrotic muscle. Put plainly: Fluorescence microscopy of liver and muscle cryostat slices from model rats. In kind it is in vivo, rat. To be noted: i.v. 2.0 mg/kg, 12 h to 8 days, λex=620 nm, λem=680 nm.
In data set [7] the test system is calf-thymus DNA (CT-DNA). Put plainly: Competitive study with ethidium bromide on CT-DNA. It counts as binding. The method, boiled down:
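CT-DNA prepared in 5 mmol/L Tris-HCl/50 mmol/L NaCl, pH 7.4, stirred at 4 °C for three days; concentration set by A260 (ε=6600 L/mol.cm). Test compound (stock 6.0×10−4 mol/L) titrated into 2.5 mL CT-DNA–ethidium bromide (CT-DNA 6.0×10−5 mol/L) to ratios 0 to 7/30. Fluorescence read at 25 °C, λex 530/λem 604 nm. Ksv from Stern–Volmer fit of I0/I versus compound concentration.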

For data set [8], the system named is calf-thymus DNA (CT-DNA). Put plainly: UV–vis spectroscopic study of interaction with CT-DNA. The conditions noted are these: 25 °C, increasing CT-DNA. It counts as binding.
The conditions of data set [9]: cited from earlier work; for Water solubility: must be dissolved in organic solvents such as DMSO.
Data set [10] in a line: In vitro stability of the radiotracer in rat serum. It counts as in vitro ADME. The conditions noted are these: stored in rat serum at 37 °C, up to 8 days. The method, boiled down: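 Radiolabelled test compound mixed with rat serum (1:9 volume ratio) and kept at 37 °C. Sampled at 0.5, 4 h, 1, 2, 3 and 8 day. Label integrity assessed by TLC.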
Data set [11] is described as follows: Water solubility. It counts as physicochemical. The conditions noted are these: can be dissolved in PBS or saline.
A short description of data set [12]: Pharmacokinetics. In kind it is in vivo, rat. To be noted: normal rats, i.v. 14.8 MBq/kg in PBS, non-compartmental, mean±SD, n=6. The method, boiled down: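 Six healthy rats dosed i.v. with radiolabelled test compound (14.8 MBq/kg) in PBS. 10 μL tail-slit blood samples drawn at 5, 10, 30 min and 1, 2, 4, 6, 8, 12, 24, 48 h. Samples γ-counted with decay and background correction and expressed as MBq per liter. Parameters derived by non-compartmental analysis; mean±SD.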

The test system of data set [13] is necrotic liver and necrotic muscle. Put plainly: Autoradiography of necrotic/normal liver and partially necrotic muscle sections. In kind it is in vivo, rat. To be noted: 24 h after intravenous injection. The method, boiled down: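 Rats (male SD, 260–280 g) on 0.1% KI drinking water from 3 days before study. Liver necrosis: right-lobe hilum clamped 3 h, then reperfused; muscle necrosis induced with absolute ethanol. Labelled test compound (14.8 MBq/kg, 2.0 mg/kg) in PBS given i.v. via tail vein; sacrifice at 12, 24, 72 h, 8 day (n=5 each). Frozen 30 μm sections cut at −20 °C, 3 h phosphor-screen exposure, then H&E for co-localization.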

Data set [14] has the same test system. In kind it is in vivo, rat.
Setting [15] is: γ counting, 24 h after i.v. 14.8 MBq/kg, model rats.

Read-outs that look alike come from different tables or passages of the source.

Take `Nc1ccc2c(c1)C(=O)c1ccccc1C2=O` [2-aminoanthraquin]: the “Binding constant with CT-DNA” value in data set [1] is on record as 1.25×10^3 L/(mol/L).

Take `Cc1cc(-c2ccc(/N=N/c3ccc4c(S(=O)(=O)O)cc(S(=O)(=O)O)c(N)c4c3O)c(C)c2)ccc1/N=N/c1ccc2c(S(=O)(=O)O)cc(S(=O)(=O)O)c(N)c2c1O` [EB, Evans blue]: the “Radioactivity of ^131I-EB in necrotic muscle blocked” value in data set [2] (10 mg/kg EB) is on record as “about 65%”. Further, the “Adverse reactions in clinical use” value was “without adverse reactions” in [3] (ref 24, 25) and “without any adverse reactions” in [3] (ref 41, 42). The Cellular localisation result in data set [4] was “specifically located in the nuclei of necrotic cell”. The “Uptake in necrotic cell nuclei” value in data set [5] (15 min incubation) is on record as 82.3%; in data set [5] (2 h incubation) it was 79.2%. For the same molecule, the “Retention in necrotic tissues by fluorescence microscopy” value in data set [6] is “Selective retention of EB in necrotic tissues up to 8 days”. Besides, the “Ksv (Stern–Volmer quenching constant; binding constant with CT-DNA)” value in data set [7] (CT-DNA-ethidium bromide displacement, 25 °C, λex=530 nm) is 5.08×10^5 L/(mol/L). Also, the “Binding constant with CT-DNA relative to 2-aminoanthraquin” value in [7] (EB versus 2-aminoanthraquin) is 400 times. Further, in [8], the “Change of UV–vis absorption bands on addition of CT-DNA” value is “significant hypochromism accompanied with a red shift”.

Regarding `Cc1cc(O)c2c(=O)c3c(O)cc(O)c4c5c(O)cc(O)c6c(=O)c7c(O)cc(C)c8c1c2c(c34)c(c78)c65` [Hyp, Hypericin], the Solubility result in [9] is “nearly insoluble in water and most nonpolar solvents”.

For ^131I-evans blue [^131I-EB], the “Uptake in necrotic muscle” value in [2] (coinjected with excessive cold EB (10 mg/kg), n=3, P<0.01) is recorded as 0.47±0.07 %ID/g. For the same molecule, in data set [2] (non-blocking group, n=3), the “Uptake in necrotic muscle” value was 1.35±0.22 %ID/g. The “In vitro stability (radiolabeling stability by TLC)” value in data set [10] was “over 90%”. Moreover, the Water solubility result in data set [11] is “highly water-soluble”. In data set [12], the “AUC0–t” value was 564.82±27.55 MBq/L ·h, the “AUC0–∞” value amounted to 737.28±62.32 MBq/L ·h, the “CLz (clearance)” value amounted to 0.021 ± 0.004 L/h/kg and the “Cmax (peak concentration)” value came out at 96.84±10.05 MBq/L. Besides, in data set [12], the “Tmax (peak time)” value worked out at 4.98 ± 0 min and the “t1/2z (elimination half-life)” value is 24.40 ± 3.64 h. In addition, in data set [13], the “Radioactivity ratio of necrotic to normal liver” value stood at 4.26 and the “Radioactivity ratio of necrotic to normal muscle” value was determined as 10.2. The “Uptake in necrotic cell nuclei” value in data set [5] (15 min incubation) amounted to 82.3%. Also, the “Uptake in necrotic cell nuclei” value in [5] (2 h incubation) worked out at 79.2%. Further, the “Time of highest uptake in necrotic liver and muscle” value in [14] (time points 12, 24, 72 h and 8 day) was determined as 24 h. The “Time of highest radioactivity in normal tissue” value in data set [14] (time points 12, 24, 72 h and 8 day, especially normal liver, spleen, kidney) is 12 h. For the same molecule, the “Ratio of uptake in necrotic muscle to normal muscle” value in [14] (γ counting, 8th day after i.v. 14.8 MBq/kg, model rats) was found to be 7.43 times. Moreover, in [14] (setting [15]), the “Radioactivity ratio of necrotic to viable (normal) liver” value was found to be 3.41 and the “Radioactivity ratio of necrotic to viable (normal) muscle” value came out at 11.82.

On to ^131I-hypericin, for which the Water solubility entry in data set [9] is on record as “water-insoluble”.

Turning to ^131I-sennidin A, in data set [9], the Water solubility entry was “water-insoluble”.
